From PubChem BioAssay
Inconclusive results are not listed. Calls of active or inactive are those of the source.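 How the source made its calls, unless noted: active means viability increase at or above a cutoff of the median across tested compounds plus 3 SD (cut at about 8.5% in these data, passing the limit was not always enough); inconclusive means some gains above the cutoff, reason not given; inactive means the rest.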

Assays:
[1] = OD615 S. cerevisiae growth inhibition, permissive medium, pilot counter-assay, permissive growth control for S. cerevisiae lifespan shortening project (AID 705;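 active means growth inhibition above 25% in both replicates, a cutoff set 3 SD above the mean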); settings: OD615, 24 h, at 10 µM, hits give high values
In short: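 System: S. cerevisiae with engineered DeaD lifespan system / Measured by: absorbance (optical density) at 615 nm / Read-out: reduction in yeast growth (OD615) / Times: 4 h cell pre-growth, 24 h exposure at 30 °C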

[2] = Restrictive medium S. cerevisiae growth inhibition, OD615, pilot screen of yeast lifespan reduction project, restrictive growth control (AID 706;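 active means growth inhibition above a set limit, 3 SD over mean compound inhibition, in both replicates, cut at about 43% in these data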;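 further: modified DeaD lifespan yeast strain shifted to restrictive glucose medium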); settings: OD615, 48 h, at 10 µM, hits give high values
In short: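 System: Engineered S. cerevisiae DeaD strain | Buffer or medium: Glucose-based CSMM-D restrictive medium | Schedule: 4 h pre-incubation, 48 h exposure at 30 °C | Technique: Optical density at 615 nm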

[3] = viability gain of MRP-1-high H69AR cells under doxorubicin, pilot screen, MRP-1 activator project, CellTiter-Glo, duplicate (AID 807); settings: H69AR viability with doxorubicin, CellTiter-Glo luminescence; at 10 µM; hits give high values;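 further: compound pretreatment 18-22 h then 72 h combined with doxorubicin; 0% = doxorubicin alone and 100% = vehicle without doxorubicin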
[4] = growth suppression of beta-catenin knockout HCT116, pilot screen, human colon tumor cells (AID 823;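 active means cell viability at or below a set limit in both duplicate runs, the limit being the all-compound median minus 4 SD, cut at about 23% in these data, passing the limit was not always enough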;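 further: 0% = wells killed by 20 µM Hyamine and 100% = untreated DMSO cell wells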); settings: CellTiter-Glo, 60 h, at 10 µM, hits give low values
[5] = growth suppression of PTEN-deleted HCT116, pilot screen, cell-based, HCT116 clonal line, CellTiter-Glo (AID 824;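 active means viability at or below 27.92% in each of two runs, the all-compound median minus 4 SD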;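 further: 0% = 20 µM Hyamine control and 100% = vehicle cell control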); settings: 60 h, at 10 µM, hits give low values
[6] = inhibitors of the yeast RAM network, pilot screen, dse1pr::URA3 reporter, 5-FOA selection (AID 869;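 active means inhibition over a set limit, the all-compound mean plus 3 SD, in both replicate runs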;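 further: 0% = DMSO wells with no growth and 100% = 10 µM 1-NA-PP1 with full growth; RAM network block rescues cells from 5-FOA so hits raise OD615 growth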); settings: S. cerevisiae dse1pr::URA3 5-FOA growth, OD615, 2 d; at 10 µM; hits give high values; strain carries analog-sensitive mutant Cbk1 kinase
[7] = RAM signaling pathway blockade in yeast – S. cerevisiae, Pdr1DBD-CYC8 efflux-inhibited sensitized strain, primary screen (AID 1298;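 active means RAM network inhibition above 8.4% in each of two replicates, 3 SD over the compound average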;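 further: 0% = DMSO untreated cells without growth and 100% = 10 µM 1-NA-PP1 full growth; higher means more yeast growth rescued from 5-FOA killing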); settings: S. cerevisiae cbk1-as DSE1-URA3 strain, 5-FOA growth OD615, 2 d; at 50 µM; hits give high values

Cn1c(NC(=O)c2ccccc2Br)cc(=O)n(C)c1=O
inactive: growth inhibition [1] -9.54% | growth inhibition [2] -19.3% | viability increase [3] -3.97% | viability [4] 105% | viability [5] 94.5% | inhibition [6] 1.15% | RAM network inhibition [7] 0.36%

CCOC(=O)C1=C(C)NC(=O)CC1c1cc2c(cc1Br)OCO2 (configuration not stated)
inactive: growth inhibition [1] 1.83% | growth inhibition [2] -5.8% | viability increase [3] -4.4% | viability [4] 96.6% | viability [5] 90.6% | inhibition [6] 1.44% | RAM network inhibition [7] 6.81%

CC(C)c1ccc(NC(=O)C(c2ccccc2)N2CCOCC2)cc1 (configuration not stated)
inactive: growth inhibition [1] -0.695% | growth inhibition [2] 0.125% | viability increase [3] 1.44% | viability [4] 91.3% | viability [5] 83.6% | inhibition [6] 0.515% | RAM network inhibition [7] 0.47%

O=C(NCc1ccccc1)c1ccc(/C=N/O)nc1
inactive: growth inhibition [1] -17.6% | growth inhibition [2] -5.67% | viability increase [3] -0.06% | viability [4] 98.2% | viability [5] 106% | inhibition [6] 2.25% | RAM network inhibition [7] 6.66%

CCCn1c(C2CC(=O)N(c3cc(OC)ccc3OC)C2)nc2ccccc21 (configuration not stated)
inactive: growth inhibition [1] -6.39% | growth inhibition [2] -14.7% | viability increase [3] -2.88% | viability [4] 98.4% | viability [5] 94.8% | inhibition [6] 1.6% | RAM network inhibition [7] 5%

C(=N\c1nc2ccccc2n1Cc1ccccc1)/c1cccs1
inactive: growth inhibition [1] -3.85% | growth inhibition [2] -3.94% | viability increase [3] -3.85% | viability [4] 88.7% | viability [5] 88.6% | inhibition [6] 1.94% | RAM network inhibition [7] 4.3%

CCCCN(C)C(=O)c1ccc2c(c1)N(CC)C(=O)c1ccccc1S2(=O)=O
inactive: growth inhibition [1] -2.31% | growth inhibition [2] 3.19% | viability increase [3] -1.45% | viability [4] 87.8% | viability [5] 91.2% | inhibition [6] 1.74% | RAM network inhibition [7] 4.11%

Cc1noc(C)c1S(=O)(=O)N(CC(=O)Nc1ccc2c(c1)OCO2)c1ccc(C(C)C)cc1
inactive: growth inhibition [1] -5.59% | growth inhibition [2] -3.17% | viability increase [3] -3.69% | viability [4] 96.4% | viability [5] 93.5% | inhibition [6] 2.64% | RAM network inhibition [7] -0.06%

CCOCCCNC(=O)CN1C(=O)CSc2ccccc21
inactive: growth inhibition [1] -18.9% | growth inhibition [2] -6.29% | viability increase [3] -0.22% | viability [4] 101% | viability [5] 98.9% | inhibition [6] 1.49% | RAM network inhibition [7] 2.6%

Cc1cc(C(=O)NCc2ccccc2)c(=O)[nH]c1C
inactive: growth inhibition [1] -15.4% | growth inhibition [2] -9.45% | viability increase [3] 0.83% | viability [4] 103% | viability [5] 90.3% | inhibition [6] 2.33% | RAM network inhibition [7] 0.52%

CCOC(=O)c1[nH]c2c(c1C)C(=O)CC(c1ccc(F)cc1)C2 (configuration not stated)
inactive: growth inhibition [1] -5.83% | growth inhibition [2] -18.5% | viability increase [3] -4.6% | inhibition [6] 0.11% | RAM network inhibition [7] 1.42%
active: viability [4] 16.7% | viability [5] 20.4%

O=C1CCc2cc(S(=O)(=O)NC(Cc3ccccc3)C(=O)NCC3CCCO3)ccc2N1 (configuration not stated)
inactive: growth inhibition [1] -8.29% | growth inhibition [2] -8.79% | viability increase [3] -2.76% | viability [4] 94.3% | viability [5] 92.8% | inhibition [6] 2.2% | RAM network inhibition [7] 1.49%

NC(=O)c1ccsc1NC(=O)c1ccco1
inactive: growth inhibition [1] 7.15% | growth inhibition [2] 20.1% | viability increase [3] -1.54% | viability [4] 102% | viability [5] 99% | inhibition [6] 1.1% | RAM network inhibition [7] 1.1%

Cc1cccc(CCNC(=O)C2CCC(CNc3c(N4CCCC4)c(=O)c3=O)CC2)c1 (configuration not stated)
inactive: growth inhibition [1] -6.65% | growth inhibition [2] -3.19% | viability increase [3] -1.92% | viability [4] 99.4% | viability [5] 91.2% | inhibition [6] 1.26% | RAM network inhibition [7] 4.72%

CN(C)S(=O)(=O)c1ccc(NC(=O)C2COc3ccccc3O2)cc1 (configuration not stated)
inactive: growth inhibition [1] -9.66% | growth inhibition [2] -10.9% | viability increase [3] 0.49% | viability [4] 90.2% | viability [5] 83.8% | inhibition [6] 1.27% | RAM network inhibition [7] 2.63%

Cc1cccc(N=C(N2CCOCC2)P(=O)(N2CCOCC2)N2CCOCC2)c1
inactive: growth inhibition [1] -24.7% | growth inhibition [2] -23.4% | viability increase [3] -0.69% | viability [4] 98.1% | viability [5] 92.6% | inhibition [6] 3.29% | RAM network inhibition [7] 5.26%

COc1ccc(-c2ccc(=O)n(CC(=O)N3CCN(c4ccccc4OC)CC3)n2)cc1
inactive: growth inhibition [1] -4.48% | growth inhibition [2] 12% | viability increase [3] 2.33% | viability [4] 89.7% | viability [5] 92.9% | inhibition [6] 1.15% | RAM network inhibition [7] 7.61%

CCOC(=O)c1c(C)n(C)c2ccc(OCC(O)CN3CCC(C)CC3)cc12 (configuration not stated)
inactive: growth inhibition [1] -1.52% | growth inhibition [2] 4.4% | viability increase [3] -5.47% | viability [4] 70.2% | viability [5] 75.8% | inhibition [6] 0.415% | RAM network inhibition [7] -0.57%

C1=C(N2CCOCC2)/C(=C/c2nc3ccccc3[nH]2)CC1
inactive: growth inhibition [1] -10.4% | growth inhibition [2] 19.2% | viability increase [3] -4.25% | viability [4] 78.9% | viability [5] 82.1% | inhibition [6] 0.41% | RAM network inhibition [7] 2.44%

CCOCCOCN(C#N)c1nc(OC)nc(N(C)C)n1
inactive: growth inhibition [1] -5.92% | growth inhibition [2] 0.69% | viability increase [3] 1.74% | viability [4] 102% | viability [5] 99.9% | inhibition [6] 0.555% | RAM network inhibition [7] 2.46%

O=C(Nc1ccccc1C(=O)NCc1ccco1)c1ccccc1
inactive: growth inhibition [1] -21.8% | growth inhibition [2] -6.89% | viability increase [3] -3.16% | viability [4] 100% | viability [5] 90.5% | inhibition [6] 1.55% | RAM network inhibition [7] 8.28%

COc1ccccc1OCC(=O)NC1CCCCCC1
inactive: growth inhibition [1] -5.33% | growth inhibition [2] -8.23% | viability increase [3] -0.27% | viability [4] 96.3% | viability [5] 88.8% | inhibition [6] -0.49% | RAM network inhibition [7] 0.78%

CCCn1c(-c2ccc(OC)cc2)nc2ccccc21
inactive: growth inhibition [1] -16.6% | growth inhibition [2] -12.9% | viability increase [3] -0.51% | viability [4] 74.4% | viability [5] 71.9% | inhibition [6] 2.18% | RAM network inhibition [7] 7.97%

CCOc1ccccc1NC(=O)Cn1cnc2c(nnn2-c2cccc(OC)c2)c1=O
inactive: growth inhibition [1] -2.45% | growth inhibition [2] -1.71% | viability increase [3] -1.23% | viability [4] 87.2% | viability [5] 73.3% | inhibition [6] 3.82% | RAM network inhibition [7] 4.89%

CCn1cc(C2N3CC4(C)CN2CC(C)(C3)C4=O)c2ccccc21 (configuration not stated)
inactive: growth inhibition [1] -13.9% | growth inhibition [2] -16.4% | viability increase [3] -0.78% | viability [4] 97.3% | viability [5] 100% | inhibition [6] 1.94% | RAM network inhibition [7] 0.48%

O=C(NC1CCCCC1)C1CC(=O)N(c2ccc(Cl)cc2)C1 (configuration not stated)
inactive: growth inhibition [1] -4.29% | growth inhibition [2] 1.57% | viability increase [3] -0.58% | viability [4] 95.5% | viability [5] 90.4% | inhibition [6] 1.29% | RAM network inhibition [7] 2.04%

Cc1cccn2c(=O)c3cc(C#N)c(=NC(=O)c4ccccc4)n(Cc4ccco4)c3nc12
inactive: growth inhibition [1] -4.6% | growth inhibition [2] -12.7% | viability increase [3] -1.26% | viability [4] 72.7% | viability [5] 62.2% | inhibition [6] 1.75% | RAM network inhibition [7] 4.04%

Cc1ccc(CN2CCNC(=O)C2CC(=O)O)o1 (configuration not stated)
inactive: growth inhibition [1] -8.29% | growth inhibition [2] 2.8% | viability increase [3] -0.83% | viability [4] 105% | viability [5] 104% | inhibition [6] 1.5% | RAM network inhibition [7] 2.4%

Cc1c(C(=O)Nc2ccc(F)cc2)oc2ccc(S(=O)(=O)N3CCCC3)cc12
inactive: growth inhibition [1] -14.8% | growth inhibition [2] -6.18% | viability increase [3] -2.04% | viability [4] 101% | viability [5] 96% | inhibition [6] 3.88% | RAM network inhibition [7] 3%

COc1ccc(OC)c(-n2c(SCC(=O)Nc3cc(C)on3)nnc2-c2c[nH]c3ccccc23)c1
inactive: growth inhibition [1] -1.04% | growth inhibition [2] 6.54% | viability increase [3] -2.74% | viability [4] 79.2% | viability [5] 78.8% | inhibition [6] 1.31% | RAM network inhibition [7] 1.29%

CC(=O)c1ccc(NC(=O)CSc2nc3nc(C)cc(C)n3n2)cc1
inactive: growth inhibition [1] -20.6% | growth inhibition [2] -8.37% | viability increase [3] -1.88% | viability [4] 101% | viability [5] 93.9% | inhibition [6] 2.34% | RAM network inhibition [7] 2.78%

COc1cccc(-n2c(Cc3cc(=O)[nH]c(=O)[nH]3)nnc2SCC(=O)NC2CCCCC2)c1
inactive: growth inhibition [1] -4.46% | growth inhibition [2] -1.15% | viability increase [3] -1.6% | viability [4] 100% | viability [5] 101% | inhibition [6] 1.86% | RAM network inhibition [7] 3.48%

Cn1c(CNC(=O)c2ccc(F)cc2)nc2ccccc21
inactive: growth inhibition [1] -0.44% | growth inhibition [2] -5.71% | viability increase [3] -2.48% | viability [4] 99.5% | viability [5] 102% | inhibition [6] 0.325% | RAM network inhibition [7] 3.67%

Cc1ccc(-n2nc(C)c3c(C)c(CCC(=O)NCc4ccco4)c(C)nc32)cc1
inactive: growth inhibition [1] -15% | growth inhibition [2] -9.24% | viability increase [3] -3.52% | viability [4] 84.7% | viability [5] 75.5% | inhibition [6] 0.985% | RAM network inhibition [7] 4.13%

CCOc1ccc(N(CC(=O)Nc2ccccc2C)S(=O)(=O)c2c(C)noc2C)cc1
active: viability [4] 15.9% | viability [5] 18.1%
inactive: growth inhibition [1] 10.9% | growth inhibition [2] 4.1% | viability increase [3] -5.61% | inhibition [6] 2.38% | RAM network inhibition [7] -0.84%

O=C(CCCSc1nc2sc3c(c2c(=O)[nH]1)CCC3)NCCCO
inactive: growth inhibition [1] -8.91% | growth inhibition [2] 6.12% | viability increase [3] 0.57% | viability [4] 102% | viability [5] 99.8% | inhibition [6] 0.14% | RAM network inhibition [7] 1.44%
